Each molecule was assayed on 9F mAb (assay: Immunoblot of 3xFLAG-tagged aldolase C fragments in Neuro2a lysates with 9F mAb). Conditions: Neuro2a total protein lysates; 15% SDS-PAGE; 9F 1:1000; ECL.
Type: binding, mouse
Procedure, shortened: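 Neuro2a cells were plated without antibiotics to reach 70–90% confluence, transfected with lipofectamine 2000, given fresh medium at 6h and grown 48h at 37 °C. Lysis was 30 min on ice in 50mM Tris-HCl pH 7.5, 150mM NaCl, 0.1% Triton X-100 and 0.5 mM PMSF, cleared at 16000xg. Blots went onto nitrocellulose, blocked 1h in 5% milk/T-PBS. Primary 1h RT or overnight 4 °C; HRP anti-mouse 1:5000, 45min. α-tubulin loading control.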

Row | recognition of 3xFLAG-tagged aldolase C fragment by 9F mAb | Molecule
1 | absence of ECL signal | Clone 2: 3xFLAG-tagged human aldolase C aa 101-300, 25 kDa (protein, UniProt P09972 101-300, looked up, fragment, 3xFLAG tag) KGIVVGIKVDKGVVPLAGTDGETTTQGLDGLSERCAQYKKDGADFAKWRCVLKISERTPSALAILENANVLARYASICQQNGIVPIVEPEILPDGDHDLKRCQYVTEKVLAAVYKALSDHHVYLEGTLLKPNMVTPGHACPIKYTPEEIAMATVTALRRTVPPAVPGVTFLSGGQSEEEASFNLNAINRCPLPRPWALTF
2 | recognized | full-length: 3xFLAG-tagged human aldolase C aa 1-364, 43 kDa (protein, UniProt P09972 1-364, looked up, full-length 3xFLAG tag) MPHSYPALSAEQKKELSDIALRIVAPGKGILAADESVGSMAKRLSQIGVENTEENRRLYRQVLFSADDRVKKCIGGVIFFHETLYQKDDNGVPFVRTIQDKGIVVGIKVDKGVVPLAGTDGETTTQGLDGLSERCAQYKKDGADFAKWRCVLKISERTPSALAILENANVLARYASICQQNGIVPIVEPEILPDGDHDLKRCQYVTEKVLAAVYKALSDHHVYLEGTLLKPNMVTPGHACPIKYTPEEIAMATVTALRRTVPPAVPGVTFLSGGQSEEEASFNLNAINRCPLPRPWALTFSYGRALQASALNAWRGQRDNAGAATEEFIKRAEVNGLAAQGKYEGSGEDGGAAAQSLYIANHAY

Second part, the molecule before the results:

Row | Molecule | recognition of 3xFLAG-tagged aldolase C fragment by 9F mAb
3 | Clone 1B: 3xFLAG-tagged human aldolase C aa 101-210, 16 kDa (protein, UniProt P09972 101-210, looked up, fragment, 3xFLAG tag) KGIVVGIKVDKGVVPLAGTDGETTTQGLDGLSERCAQYKKDGADFAKWRCVLKISERTPSALAILENANVLARYASICQQNGIVPIVEPEILPDGDHDLKRCQYVTEKVL | detected Clone 1A (15kDa) but not Clone 1B
4 | Clone 1: 3xFLAG-tagged human aldolase C aa 1-210, 26 kDa (protein, UniProt P09972 1-210, looked up, fragment, 3xFLAG tag) MPHSYPALSAEQKKELSDIALRIVAPGKGILAADESVGSMAKRLSQIGVENTEENRRLYRQVLFSADDRVKKCIGGVIFFHETLYQKDDNGVPFVRTIQDKGIVVGIKVDKGVVPLAGTDGETTTQGLDGLSERCAQYKKDGADFAKWRCVLKISERTPSALAILENANVLARYASICQQNGIVPIVEPEILPDGDHDLKRCQYVTEKVL | recognized
5 | Clone 1A: 3xFLAG-tagged human aldolase C aa 1-100, 15 kDa (protein, UniProt P09972 1-100, looked up, fragment, 3xFLAG tag) MPHSYPALSAEQKKELSDIALRIVAPGKGILAADESVGSMAKRLSQIGVENTEENRRLYRQVLFSADDRVKKCIGGVIFFHETLYQKDDNGVPFVRTIQD | detected
